Values joined by “and” are separate entries in the source; they are usually repeats but may differ in a detail not shown here. Equal entries are not always repeated. Marks after values point to notes of the source that are not given here. Blank lines part the entries; values can stand above or below the compound they belong to.
How the values were obtained:
Format in all cases: in vivo, Japanese CRPC patients
testosterone = experiment: Pharmacodynamics: serum testosterone concentration
Procedure, shortened: (§1)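 Serum corticosterone, 11-deoxycorticosterone, testosterone and DHEA-S were measured at baseline and on days 2 and 8 of cycle 1. Abiraterone acetate was given orally once daily after an overnight fast, with no food for ≥1 h after dosing. It was given alone days 1–7, then with prednisone 5 mg twice daily. Results are summarised as change from baseline.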

[1] = Plasma abiraterone acetate and abiraterone pharmacokinetics
Procedure, shortened: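 Venous blood was drawn at predose and 0.5–12 h after dosing on cycle 1 days 1, 7 and 15 (monotherapy days 1–7; prednisone 5 mg twice daily from day 8), plus 24-h and trough samples. Samples were taken on NaF, spun at 1300 g and 4°C for 10 min, and stored at −20°C. Assay was validated LC/MS/MS (LLOQ 0.220 ng/mL). Cmax, tmax and AUC24 came from non-compartmental analysis.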

11-deoxycorticosterone = experiment: Pharmacodynamics: serum 11-deoxycorticosterone concentration
Procedure, shortened: as §1

[2] = tested on: castration-resistant prostate cancer; experiment: Efficacy: objective tumor response by RECIST
Procedure, shortened: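 Patients with measurable lesions were assessed for objective tumour response by RECIST. Dosing was once-daily oral abiraterone acetate (250, 500 or 1000 mg, the 1000 mg given 1 h premeal or 2 h postmeal) in 28-day cycles, with prednisone 5 mg twice daily added from cycle 1 day 8 onward.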

[3] = tested on: prostate-specific antigen (PSA); experiment: Efficacy: PSA response; conditions: for patients who achieved ≥50% PSA decline from baseline at one or more evaluation time points: entire treatment period; for mean percentage change from baseline in PSA levels: week 12
Procedure, shortened: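 Oral abiraterone acetate given once daily in 28-day cycles to chemotherapy-naïve patients on continued LHRH agonist or post-orchiectomy: monotherapy days 1–7 of cycle 1, then with prednisone 5 mg twice daily. PSA measured at screening and day 1 of each cycle. Response was a ≥50% fall from baseline confirmed to persist ≥4 weeks, per PCWG2.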

corticosterone = experiment: Pharmacodynamics: serum corticosterone concentration
Procedure, shortened: as §1

[4] = tested on: dehydroepiandrosterone sulfate (DHEA-S); experiment: Pharmacodynamics: serum DHEA-S concentration
Procedure, shortened: as §1

[5] = Cycle 1 Day 2, 1000 (+2 h) mg (n = 6)
[6] = Cycle 1 Day 2, 1000 (−1 h) mg (n = 6)
[7] = Cycle 1 Day 8, 1000 (+2 h) mg (n = 6)
[8] = Cycle 1 Day 8, 1000 (−1 h) mg (n = 6)

- plasma AA concentrations ([1]; most plasma concentrations, all cohorts, LLOQ 0.220 ng/mL): below the quantification limit
SMILES: CC(=O)O[C@H]1CC[C@@]2(C)C(=CC[C@@H]3[C@@H]2CC[C@]2(C)C(c4cccnc4)=CC[C@@H]32)C1 [Abiraterone acetate]
- Testosterone, mean (SD) change from baseline (testosterone; Cycle 1 Day 2, 250 mg (n = 9)): −3.6 (3.64) ng/dL
- Testosterone, mean (SD) change from baseline (testosterone; Cycle 1 Day 2, 500 mg (n = 6)): −4.8 (3.06) ng/dL
- Testosterone, mean (SD) change from baseline (testosterone; [5]): −7.5 (1.87) ng/dL
- Testosterone, mean (SD) change from baseline (testosterone; [6]): −8.0 (3.22) ng/dL
- Testosterone, mean (SD) change from baseline (testosterone; Cycle 1 Day 8, 250 mg (n = 9)): −6.2 (4.06) ng/dL
- Testosterone, mean (SD) change from baseline (testosterone; Cycle 1 Day 8, 500 mg (n = 6)): −8.2 (3.82) ng/dL
- Testosterone, mean (SD) change from baseline (testosterone; [7]): −9.2 (2.32) ng/dL
- Testosterone, mean (SD) change from baseline (testosterone; [8]): −10.8 (6.21) ng/dL
- mean change from baseline in testosterone levels, range over cohorts (testosterone; day 8 in cycle 1, 250-1000 mg): -10.8 to -6.2 ng/dL
- 11-deoxycorticosterone, mean (SD) change from baseline (11-deoxycorticosterone; Cycle 1 Day 2, 250 mg (n = 8)): 22.9 (10.13) ^† ng/dL
- 11-deoxycorticosterone, mean (SD) change from baseline (11-deoxycorticosterone; Cycle 1 Day 2, 500 mg (n = 6)): 40.3 (16.79) ng/dL
- 11-deoxycorticosterone, mean (SD) change from baseline (11-deoxycorticosterone; [5]): 45.7 (61.09) ng/dL
- 11-deoxycorticosterone, mean (SD) change from baseline (11-deoxycorticosterone; [6]): 36.3 (17.22) ng/dL
- 11-deoxycorticosterone, mean (SD) change from baseline (11-deoxycorticosterone; Cycle 1 Day 8, 250 mg (n = 8)): 45.9 (13.35) ^† ng/dL
- 11-deoxycorticosterone, mean (SD) change from baseline (11-deoxycorticosterone; Cycle 1 Day 8, 500 mg (n = 6)): 78.8 (36.41) ng/dL
- 11-deoxycorticosterone, mean (SD) change from baseline (11-deoxycorticosterone; [7]): 112.3 (65.15) ng/dL
- 11-deoxycorticosterone, mean (SD) change from baseline (11-deoxycorticosterone; [8]): 79.2 (51.53) ng/dL
- patients in whom the disease had progressed (RECIST) ([2]; 250 mg): 1 patients
- patients with stable disease (RECIST) ([2]; 250 mg): 1 patients
- patients with partial response (RECIST) ([2]; 500 mg): 1 patients
- patients with stable disease (RECIST) ([2]; 500 mg): 2 patients
- patients in whom the disease had progressed (RECIST) ([2]; 1000 (+2 h) mg): 1 patients
- patients with partial response (RECIST) ([2]; 1000 (−1 h) mg): 1 patients
- patients with stable disease (RECIST) ([2]; 1000 (−1 h) mg): 2 patients
- patients in whom the disease had progressed (RECIST) ([2]; all cohorts): 2 patients
- patients with partial response (RECIST) ([2]; all cohorts): 2 patients
- patients with stable disease (RECIST) ([2]; all cohorts): 5 patients
- PSA response rate ([3]; 250 mg cohort): 67%
- PSA response rate ([3]; 500 mg cohort, listed as AA): 50%
- PSA response rate ([3]; 1000 (+2 h) mg cohort, listed as AA): 83% and 83.3%
- PSA response rate ([3]; 1000 (−1 h) mg cohort, listed as AA): 67% and 66.7%
- patients with ≥50% PSA decline confirmed to be maintained for at least 4 weeks ([3]; all cohorts): 18/27
- overall PSA response rate ([3]; all cohorts (N = 27), ≥50% decline maintained ≥4 weeks): 67%
- patients from each dose-group with ≥50% PSA reduction ([3]; each dose-group): At least 3 patients
- patients who achieved ≥50% PSA decline from baseline at one or more evaluation time points ([3]; 250 mg): 7 patients
- patients who achieved ≥50% PSA decline from baseline at one or more evaluation time points ([3]; 500 mg): 3 patients
- patients who achieved ≥50% PSA decline from baseline at one or more evaluation time points ([3]; 1000 (+2 h) mg): 5 patients
- patients who achieved ≥50% PSA decline from baseline at one or more evaluation time points ([3]; 1000 (−1 h) mg): 5 patients
- patients who achieved ≥50% PSA decline from baseline at one or more evaluation time points ([3]; all cohorts): 20/27
- mean percentage change from baseline in PSA levels ([3]; 250 mg): −51.2%
- mean percentage change from baseline in PSA levels ([3]; 500 mg): −29.1%
- mean percentage change from baseline in PSA levels ([3]; 1000 mg (+2 h)): −37.6%
- mean percentage change from baseline in PSA levels ([3]; 1000 mg (−1 h)): −60.4%
- Corticosterone, mean (SD) change from baseline (corticosterone; Cycle 1 Day 2, 250 mg (n = 9)): 1097.1 (687.41) ng/dL
- Corticosterone, mean (SD) change from baseline (corticosterone; Cycle 1 Day 2, 500 mg (n = 6)): 2914.8 (1543.83) ng/dL
- Corticosterone, mean (SD) change from baseline (corticosterone; [5]): 4227.3 (2814.68) ng/dL
- Corticosterone, mean (SD) change from baseline (corticosterone; [6]): 1957.2 (1008.74) ng/dL
- Corticosterone, mean (SD) change from baseline (corticosterone; Cycle 1 Day 8, 250 mg (n = 9)): 2015.2 (769.39) ng/dL
- Corticosterone, mean (SD) change from baseline (corticosterone; Cycle 1 Day 8, 500 mg (n = 6)): 4086.5 (2478.82) ng/dL
- Corticosterone, mean (SD) change from baseline (corticosterone; [7]): 6426.2 (2212.64) ng/dL
- Corticosterone, mean (SD) change from baseline (corticosterone; [8]): 5147.8 (1642.75) ng/dL
- DHEA-S, mean (SD) change from baseline ([4]; Cycle 1 Day 2, 250 mg (n = 9)): −19.1 (13.49) ug/dL
- DHEA-S, mean (SD) change from baseline ([4]; Cycle 1 Day 2, 500 mg (n = 6)): −28.3 (24.32) ug/dL
- DHEA-S, mean (SD) change from baseline [4, 5]: −53.3 (34.14) ug/dL
- DHEA-S, mean (SD) change from baseline [4, 6]: −59.7 (49.87) ug/dL
- DHEA-S, mean (SD) change from baseline ([4]; Cycle 1 Day 8, 250 mg (n = 9)): −35.7 (25.51) ug/dL
- DHEA-S, mean (SD) change from baseline ([4]; Cycle 1 Day 8, 500 mg (n = 6)): −38.5 (37.31) ug/dL
- DHEA-S, mean (SD) change from baseline [4, 7]: −76.8 (54.02) ug/dL
- DHEA-S, mean (SD) change from baseline [4, 8]: −95.3 (77.99) ug/dL

- mean Cmax and AUC24 of abiraterone, 2 h postmeal versus 1 h premeal ([1]; 1000 mg cohort, overall): 3.1–6.0 times
- abiraterone Cmax and AUC24, 2 h postmeal versus 1 h premeal ([1]; AA 1000 mg multiple doses): approximately threefold to sixfold
- accumulation index for AUC24 of abiraterone ([1]; irrespective of dose): 1.40–1.69
- accumulation index for Cmax of abiraterone ([1]; irrespective of dose): 1.31–1.74
- time at which steady state of plasma abiraterone was reached ([1]; regardless of dose): ≤ 7 days
SMILES: C[C@]12CC[C@H](O)CC1=CC[C@@H]1[C@@H]2CC[C@]2(C)C(c3cccnc3)=CC[C@@H]12 [abiraterone]

From PMC4462344 (Cancer Science, 2014)
